In assay [1] the target is Muscarinic acetylcholine receptor M3 (Cavia porcellus) (UniProt Q8VH26). Nature of the assay: Agonist activity at muscarinic M3 receptor in guinea-pig ileum. It counts as functional, tissue-based. The essentials: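 Isolated tissues in an organ bath were washed for 30 min, then a cumulative dose–response curve to the compound was built. Contractions were recorded isometrically by force transducer and expressed as % of the maximal control-curve response. Parallel untreated tissues checked sensitivity drift. Values are means ± SEM of four to six independent experiments.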

Assay [2] addresses T1, Muscarinic acetylcholine receptor M4 (Homo sapiens, UniProt P08173).
T1 sequence (P08173 whole entry): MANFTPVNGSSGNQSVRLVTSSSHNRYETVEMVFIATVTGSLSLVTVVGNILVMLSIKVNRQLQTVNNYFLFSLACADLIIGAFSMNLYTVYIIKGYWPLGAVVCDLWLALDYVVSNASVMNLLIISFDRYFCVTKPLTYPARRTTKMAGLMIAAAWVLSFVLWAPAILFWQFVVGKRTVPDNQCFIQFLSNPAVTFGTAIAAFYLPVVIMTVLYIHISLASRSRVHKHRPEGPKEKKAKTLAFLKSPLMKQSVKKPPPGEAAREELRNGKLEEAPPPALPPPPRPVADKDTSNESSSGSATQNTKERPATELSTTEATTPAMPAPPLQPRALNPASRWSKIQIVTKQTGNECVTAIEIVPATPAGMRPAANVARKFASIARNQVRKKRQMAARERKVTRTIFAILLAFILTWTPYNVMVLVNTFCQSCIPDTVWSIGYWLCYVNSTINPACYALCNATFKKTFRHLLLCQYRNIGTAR
As to the kind of experiment: Agonist activity at human muscarinic M4 receptor expressed in CHO cells. It counts as functional, cell-based.

The target of assay [3] is T2, Muscarinic acetylcholine receptor M1 (Homo sapiens) (UniProt P11229).
T2 sequence (whole entry): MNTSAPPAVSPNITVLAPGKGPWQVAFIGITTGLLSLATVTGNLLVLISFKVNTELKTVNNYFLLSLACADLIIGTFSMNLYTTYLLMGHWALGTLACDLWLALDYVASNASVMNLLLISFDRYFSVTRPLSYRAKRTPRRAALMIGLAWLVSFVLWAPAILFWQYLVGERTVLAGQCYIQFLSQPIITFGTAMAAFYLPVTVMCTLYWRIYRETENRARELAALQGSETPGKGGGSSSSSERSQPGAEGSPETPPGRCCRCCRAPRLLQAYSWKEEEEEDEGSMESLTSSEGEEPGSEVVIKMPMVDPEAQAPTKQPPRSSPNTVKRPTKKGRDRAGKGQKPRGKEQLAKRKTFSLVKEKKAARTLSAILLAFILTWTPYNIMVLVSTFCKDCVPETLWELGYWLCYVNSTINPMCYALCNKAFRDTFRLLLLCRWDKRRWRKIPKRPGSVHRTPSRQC
The settings on record: Oryctolagus cuniculus; Vas deferens.

Assay [4] has as its system Muscarinic acetylcholine receptor M4 (Cavia porcellus). Nature of the assay: Agonist muscarinic M4 receptor in guinea-pig lung strips.
In assay [5] the test system is Muscarinic acetylcholine receptor M2 (Cavia porcellus). Nature of the assay: Agonist activity at muscarinic M2 receptor in guinea-pig stimulated left atria.
The target of assay [6] is Muscarinic acetylcholine receptor M3 (Cavia porcellus) (UniProt Q8VH26). As to the kind of experiment: Intrinsic activity at muscarinic M3 receptor in guinea-pig ileum assessed as ratio of agonist activity to activity of […]. It counts as functional, tissue-based.
The target in assay [7] is T2, Muscarinic acetylcholine receptor M1 (Homo sapiens). Nature of the assay: Antagonist activity at muscarinic M1 receptor in rabbit stimulated vas deferens at 10 uM. The settings on record: Oryctolagus cuniculus, target entry is the homologue from another species. It counts as functional, tissue-based.
Assay [8] relates to Muscarinic acetylcholine receptor M2 (Cavia porcellus). As to the kind of experiment: Intrinsic activity at muscarinic M2 receptor in guinea-pig stimulated left atria assessed as ratio of agonist activity to activity of arecaidine propargyl ester. The settings on record: […].
For assay [9], the system named is Muscarinic acetylcholine receptor M4 (Cavia porcellus). As to the kind of experiment: Intrinsic activity at muscarinic M4 receptor in guinea-pig lung strips assessed as ratio of agonist activity to activity of McN-A-343.
Assay [10] concerns the target T3, Muscarinic acetylcholine receptor M2 (Homo sapiens) (UniProt P08172).
T3 sequence (whole entry): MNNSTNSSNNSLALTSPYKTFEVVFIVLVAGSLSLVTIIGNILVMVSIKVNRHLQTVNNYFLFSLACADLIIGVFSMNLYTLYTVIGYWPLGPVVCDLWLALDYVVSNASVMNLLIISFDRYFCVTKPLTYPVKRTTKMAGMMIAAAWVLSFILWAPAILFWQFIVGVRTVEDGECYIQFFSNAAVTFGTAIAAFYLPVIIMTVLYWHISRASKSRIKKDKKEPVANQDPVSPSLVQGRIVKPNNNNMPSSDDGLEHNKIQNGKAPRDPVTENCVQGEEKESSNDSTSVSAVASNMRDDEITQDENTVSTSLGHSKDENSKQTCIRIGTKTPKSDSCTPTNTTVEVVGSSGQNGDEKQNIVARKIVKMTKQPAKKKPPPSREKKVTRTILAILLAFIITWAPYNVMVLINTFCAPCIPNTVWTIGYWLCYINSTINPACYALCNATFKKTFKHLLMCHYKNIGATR
As to the kind of experiment: Antagonist activity at muscarinic M2 receptor in guinea-pig stimulated left atria at 10 uM. It counts as functional. The settings on record: Cavia porcellus, target entry is the homologue from another species.

The target of assay [11] is T4, Muscarinic acetylcholine receptor M5 (Homo sapiens) (UniProt P08912).
T4 sequence (whole entry): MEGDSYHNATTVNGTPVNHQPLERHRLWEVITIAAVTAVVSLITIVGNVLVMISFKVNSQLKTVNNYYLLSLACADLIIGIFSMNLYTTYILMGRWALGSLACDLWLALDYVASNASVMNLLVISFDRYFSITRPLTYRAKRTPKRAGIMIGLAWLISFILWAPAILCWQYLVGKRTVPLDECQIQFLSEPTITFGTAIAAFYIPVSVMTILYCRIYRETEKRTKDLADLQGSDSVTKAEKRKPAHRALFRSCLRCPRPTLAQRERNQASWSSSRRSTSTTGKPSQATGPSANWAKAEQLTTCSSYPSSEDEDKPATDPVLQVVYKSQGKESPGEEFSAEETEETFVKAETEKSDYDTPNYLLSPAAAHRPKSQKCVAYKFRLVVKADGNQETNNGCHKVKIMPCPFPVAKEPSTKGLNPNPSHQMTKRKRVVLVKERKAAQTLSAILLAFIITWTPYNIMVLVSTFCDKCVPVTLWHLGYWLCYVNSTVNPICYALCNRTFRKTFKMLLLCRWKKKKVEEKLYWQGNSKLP
Nature of the assay: Agonist activity at human muscarinic M5 receptor expressed in CHO cells. It counts as functional, cell-based.

Calls of active or inactive are those of the source. No cut-off for these calls is given here.

Sequence of Muscarinic acetylcholine receptor M3 (Cavia porcellus) (Q8VH26 1-587): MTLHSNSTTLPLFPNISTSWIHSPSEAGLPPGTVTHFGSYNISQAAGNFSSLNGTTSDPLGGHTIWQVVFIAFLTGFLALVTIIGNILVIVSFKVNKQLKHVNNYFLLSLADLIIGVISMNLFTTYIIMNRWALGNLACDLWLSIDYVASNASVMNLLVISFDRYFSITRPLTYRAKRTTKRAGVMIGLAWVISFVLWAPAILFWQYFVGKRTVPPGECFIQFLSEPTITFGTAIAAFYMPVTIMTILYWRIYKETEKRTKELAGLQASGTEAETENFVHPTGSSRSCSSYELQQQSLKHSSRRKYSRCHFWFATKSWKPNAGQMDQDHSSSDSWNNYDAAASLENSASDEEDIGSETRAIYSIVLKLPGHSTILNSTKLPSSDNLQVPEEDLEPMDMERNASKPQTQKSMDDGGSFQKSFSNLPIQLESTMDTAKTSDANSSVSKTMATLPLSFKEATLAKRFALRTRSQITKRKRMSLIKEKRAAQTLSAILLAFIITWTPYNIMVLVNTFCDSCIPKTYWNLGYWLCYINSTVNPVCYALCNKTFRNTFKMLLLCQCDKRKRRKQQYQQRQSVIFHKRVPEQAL

Take `C[C@H]1OC[C@@H](C[N+](C)(C)C)O1` (relative stereo): in [1], the pD2 is 7.69.
Same read-out and setting: the figure for `C[C@H]1OC[C@H](C[N+](C)(C)C)O1` (relative stereo) is 7.47.
The term EC50 denotes the midpoint of the concentration-response curve. On to `CC1COCC(C[N+](C)(C)C)O1` (racemic; form 1) [listing 1 of 2 here], for which, in assay [2], the EC50 is 2.51 µM.
With `C[C@H]1COC[C@@H](C[N+](C)(C)C)O1`, in assay [2], the EC50 is 2.82 µM. Also, the pD2 came out at 6.78 in assay [3] and 7.65 in assay [1].
As a reminder, the pKb is −log10 of the Kb, conventionally taken in molar units. Read a low pKb as a high Kb. Take `C[C@H]1OCC[C@@H](C[N+](C)(C)C)O1`: the pD2 in assay [4] was 6.41; in assay [5], 5.24; in assay [1], 5.73. Moreover, the Intrinsic activity in [6], in assay [8] and in [9] was 1 in each case. Also, the pKb in assay [7] is greater than 5.
Take `C[C@H]1CSC[C@H](C[N+](C)(C)C)O1` (relative stereo): the pKb in [10] and in [7] was less than 5 in each case. In [6], the Intrinsic activity came to 1. The compound also displayed a pD2 in [1] of 5.21.
As for `CC1OC(C[N+](C)(C)C)CS1` (racemic), the pD2 was 6.81 in assay [3] and 7.75 in assay [1].
Turning to `CC1COCC(C[N+](C)(C)C)O1` (racemic; form 1) [listing 2 of 2 here], the results for the pD2 in assay [3] and in assay [1] were 5.65 and 7.34, respectively.
`CC1COCC(C[N+](C)(C)C)O1` (racemic; form 2) had a half-maximal effective concentration (EC50) in [2] of 282 µM.
On to `C[C@H]1COC[C@H](C[N+](C)(C)C)O1`, for which the figures for the pD2 in [3] and in [1] were 5.08 and 6.02, respectively.
As for `C[C@@H]1COC[C@H](C[N+](C)(C)C)O1`, the EC50 in assay [2] is 25.1 µM. In [7], this compound returned a pKb of less than 5. Further, the pD2 in [1] worked out at 6.53. Moreover, the outcome in [11] was inactive.
As for `C[C@@H]1O[C@H](C[N+](C)(C)C)CS1`, the pD2 in assay [1] is 8.06.
For the compound `C[C@H]1CSC[C@@H](C[N+](C)(C)C)O1` (relative stereo), the pD2 in assay [5] was found to be 6.26; in assay [3], 4.46; in assay [1], 6.46. Further, the Intrinsic activity in assay [6] and in [8] was 1 in each case.
`C[C@H]1O[C@@H](C[N+](C)(C)C)CS1` returned a pD2 in assay [1] of 5.82.

(Values after ChEMBL document CHEMBL1144548, “Dioxane and oxathiane nuclei: suitable substructures for muscarinic agonists” (Bioorg Med Chem, 2007).)
